Shown are actives, neighbours in structure and some others; about 2% of the full set was active somewhere.
eIF4H FP inh: inhibitors of RNA binding by human eIF4H. eIF4H fluorescence polarization binding assay. AID 2012. Q15056. inhibition, % at 35 µM. 0.94% of 290,000 active;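 note: calls also rest on retests at 20 µM and on dose response follow-up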
MLLE-PAM2 inh: blocks PAM2 peptide binding to the PABP1 MLLE domain | P11940 | 0.36% of 360,000 active | inhibition, % at 20 µM | GST-MLLE / FITC-PAM2 fluorescence polarization | AID 588489; in the data active = inhibition above about 35%, passing the limit was not always enough;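 note: plate controls were DMSO wells with GST-MLLE for no effect and wells lacking GST-MLLE protein for full effect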
core dimer inh: blocks dimerization of HCV core protein; inhibition, % at 5 µM; TR-FRET GST/Flag-core106 dimerization, 1536-well; 0.33% of 300,000 active;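 active = inhibition above the mean of all tested compounds plus 3 SD, set per screening campaign, cut at about 45% in these data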
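Assay system – GST-tagged and Flag-tagged HCV core protein residues 1-106 · Quantity – core106 proteins, GST 13.5 nM and Flag 17 nM · Benchmarks – unlabelled core106 and no-GST-core106 wells · Read-out basis – percent inhibition of core106 dimerization signal · Detection – time-resolved FRET, ex 340 nm, em 617 and 671 nm · Schedule – 4 h at 22.5 °C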
NS3 helicase inh: inhibitors of Hepatitis C virus NS3 helicase; AID 1800; 0.56% of 290,000 active; NS3 helicase DNA unwinding, Cy5 molecular beacon fluorescence; inhibition, % at 10.9 µM;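 active = inhibition above the mean of all tested compounds plus 3 SD, set per campaign, cut at about 35% in these data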;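 note: 0% = DMSO wells and 100% = thioflavine S control wells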
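assay system = NS3 helicase fragment of HCV | buffer or medium = MOPS pH 6.5, MgCl2, DTT, Tween20, BSA | timing = 60 min unwinding reaction at 25 °C after ATP addition | signal = Cy5 beacon fluorescence read at start and 1 h | read-out basis = % inhibition of unwinding | control set = low DMSO, high thioflavine S at 110 µM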
FID counter: fluorescent intercalator displacement, NS3 helicase counter-screen. AID 1845. 0.17% of 290,000 active. inhibition, % at 7.9 µM. DNA fluorescent intercalator displacement, fluorescence; in the data active = inhibition above about 37%;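 note: 0% = vehicle and 100% = reference compound; higher means more ethidium bromide displaced from hairpin DNA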
PABP polyA inh: PABP-poly(A) binding inhibition; P11940; PABP-poly(A) RNA binding, fluorescence polarization; 1% of 290,000 active; inhibition, % at 35 µM; AID 2014;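 note: calls also rest on retests at 20 µM and on dose response follow-up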
An asterisk follows results filed as active; ? = inconclusive; . = no result shown; + = active, no number. Unless noted, the rule behind the calls is not given here.

SMILES	eIF4H FP inh	MLLE-PAM2 inh	core dimer inh	NS3 helicase inh	FID counter	PABP polyA inh
N=C1/C(=C/c2ccc(-c3cccc(C(=O)O)c3)o2)C(=O)N=C2SC=C(c3ccccc3)N12	52*	-81	13	21	-13	11*
Cc1cc(NC(=O)NCc2ccccc2)c(=O)n(Cc2ccccc2F)c1	-6	-12	17	-1	-20	-2
OC[C@@H]1[C@@H](c2ccc(Cl)cc2)C(c2ccc(F)cc2)=NN1c1ccccc1	.	-4	.	.	.	.
COCCn1c(-c2ccco2)csc1=Nc1cccnc1	4	33	5	0	-9	17
COC(=O)c1c(N)n(CCCN2CCOCC2)c2nc3ccccc3nc12	-2	13	-6	7	17	-1
C/C(=N\NC(=O)c1ccc(NS(=O)(=O)c2cccs2)cc1)c1cccs1	+	-3	-2	-9	-8	81*
O=C(O)c1ccc2c(c1)C1C=CCC1C(c1ccncc1)N2 (centres undefined)	97*	6	-3	16	-14	83*
O=S(=O)(Nc1ccc(-n2cnnn2)cc1)c1cccc(Cl)c1	.	2	.	.	.	.
CC1(C(=O)NS(=O)(=O)c2ccccc2Cl)CCN1C(=O)CC1CCCC1 (centres undefined)	.	-2	.	.	.	.
O=C(Cc1cccs1)Nc1ccc(S(=O)(=O)Nc2ncccn2)cc1	61*	-32	31	20	1	10*
CCN(CC)c1ccc(/C=N/NC(=O)c2cccc(S(=O)(=O)Nc3ccccc3OC)c2)cc1	52*	4	2	-8	-15	16
C(=C\c1ccccc1)/CSc1ccccn1	+	-10	6	9	8	57*
O=C(NC(=S)Nc1ccc2c(c1)OCCO2)c1cccc(Br)c1	0	40*	-6	0	-12	5
CCOC(=O)C1CCCN(C(=O)c2cccc(C(F)(F)F)c2)CC1 (centres undefined)	.	-5	.	.	.	.
Cc1ccc2ccccc2[n+]1CCCS(=O)(=O)[O-]	6	-5	-4	2	3	0
CSc1nc(-c2cccs2)c(C#N)c(=O)[nH]1	-6	-21	10	1	-5	8
O=C1NC(=S)N/C1=C/c1ccc2c(c1)OCO2	56	-24	-8	12	-3	72*
COC(=O)c1ccc2c(=O)n(-c3ccc(OC)cc3)c(=S)[nH]c2c1	2	18	-1	1	-5	-1
O=c1[nH]c2ccc(NC(=S)Nc3ccc(F)cc3)cc2[nH]1	2	19	-2	2	2	8
Cc1ccc(S(=O)(=O)Nc2cc(C(=O)NCCN(C)C)ccc2N2CCCC2)cc1	-4	-2	-9	-20	30	-8
C#CCOCCOCCOCCNc1nc(N2CCN(C(=O)CCCCCCCCCCNC(=O)[C@H]([C@@H](C)CC)n3cc(CCCCN=C(N)N)nn3)CC2)nc(N2CCN(C(=O)CCCCCCCCCCNC(=O)[C@H](CCCCN)n3cc(C)nn3)CC2)n1	.	.	22	.	.	.
CN(C)S(=O)(=O)c1ccc(NC(=O)Cc2ccc(S(=O)(=O)N3CCOCC3)s2)cc1	32	-18	49*	-1	0	-10
CN1CCN(C(=O)CN(c2ccccc2)S(=O)(=O)N(C)C)CC1	4	.	2	8	-4	-11
O=C(COC(=O)c1cccnc1)NC1CCCc2ccccc21 (centres undefined)	78*	8	.	-3	-7	-8
CCOc1ccc(CCNS(=O)(=O)c2c(C)nc3sccn3c2=O)cc1OCC	.	7	.	.	.	.
SMILES	eIF4H FP inh	MLLE-PAM2 inh	core dimer inh	NS3 helicase inh	FID counter	PABP polyA inh
c1cc2c3c(cccc3c1)NC1(CCCCC1)N2	33	-3	34	4	2	29
CCCc1cc(=O)[nH]c(SCC(=O)N2CCN(S(=O)(=O)c3ccc(Cl)cc3)CC2)n1	56*	10	-6	-1	-3	-9
Cc1cc(C)nc(SCNC(=O)c2ccccc2)n1	3	43*	-8	3	-7	-2
CC(C)CC(=O)Nc1cccc(C(C)O)c1 (centres undefined)	+	.	0	5	-7	55*
CC(=O)c1ccc(S(=O)(=O)Nc2cccc(-n3cnnn3)c2)cc1	98*	0	-7	19	0	41*
O=C(Nc1cc2c(cc1Cl)-c1ccc([N+](=O)[O-])cc1C2=NO)C(F)(F)F	.	-40	.	.	.	.
O=C(Oc1ccccc1N1C(=O)C2CCCCC2C1=O)c1ccccc1F (centres undefined)	+	9	2	3	-7	87
CC[C@]12C(=O)N(C)C[C@H]([C@@H]3C(=O)N(C)C(=O)[C@@H]31)N2C(=O)c1ccc(C(C)(C)C)cc1	.	3	.	.	.	.
O=C(COC(=O)CN1C(=O)C2CC=CCC2C1=O)Nc1cccc([N+](=O)[O-])c1 (centres undefined)	.	4	.	.	.	.
COc1ccc(/C=C/C(=O)c2c(O)cc(C)oc2=O)c(OC)c1	?	-93	1	11	-19	58*
Cc1cccc(C(=O)NNC(=O)c2ccc(F)cc2)c1	-8	4	-9	-1	-9	-12
CCCCCC(=O)N1C[C@@H](n2cc(C3CC3)nn2)[C@H](O)C[C@@H]1c1ccc(Cl)cc1	.	8	.	.	.	.
Cc1ccc2[nH]c(=O)c(C(c3nnnn3CC3CCCO3)N3CCc4ccccc4C3)cc2c1 (centres undefined)	-3	78*	0	-2	-1	24
CCCCC[C@H](O)/C=C/[C@H]1C=CC(=O)[C@@H]1C/C=C\CCCC(=O)O	94	.	.	13	-34	+
C/C=C/C=C/C(=O)N1CC2(CC(c3cccc(NC(=O)/C=C/C)c3)=NO2)C[C@@H]1C(N)=O (some centres undefined)	2	-11	47*	.	.	-1
CCSc1nc2sc3c(c2c2nnc(SCC(=O)NCc4ccco4)n12)CCCC3	.	.	58*	14	-23	.
Cc1cccc(Nc2nn3c(=O)c4ccccc4nc3s2)c1	32	2	69*	-16	1	22
CN(c1ccc(C(=O)NC2CCCCC2)cc1)S(=O)(=O)c1ccccc1	-6	11	-1	16	-40	12
CCOc1ccc(-n2c3nc4ccccc4nc3c3c(=O)n(Cc4ccco4)cnc32)cc1	.	.	.	17	-19	.
COc1ccc(NC(=O)Nc2nc3c(s2)CCCC3)cc1	80*	0	-10	-6	-9	+
COc1cc2c(cc1OC)CN(C(=O)Cn1ccccc1=O)CC2	79*	-1	10	27	-6	37
N=C1/C(=C/c2ccc(-c3cccc(C(=O)O)c3)o2)C(=O)N=C2SC(CC(=O)N3CCOCC3)=NN12	62*	-8	-15	17	-14	58*
C[C@H]1COC2=C1C(=O)C(=O)c1c2ccc2c1CCCC2(C)C	60	19	3	27	-20	44

Screens as filed in PubChem BioAssay.
